This is a sample that favours compounds with a hit; in the whole collection about 1.9% have one here.
MC4R antag cAMP – antagonists of human melanocortin 4 receptor (MC4R); MC4R-expressing cells, MTII-stimulated cAMP, LANCE TR-FRET; inhibition, % at 6.5 µM; 360,000 compounds, 0.48% hits;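 active means inhibition above its plate's cutoff, the mean of tested wells on that plate plus 3 SD, cut at about 29% in these data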;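 further: 0% = Melanotan II alone and 100% = Melanotan II plus saturating MCL0020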
Target sequence (P32245 whole entry, looked up): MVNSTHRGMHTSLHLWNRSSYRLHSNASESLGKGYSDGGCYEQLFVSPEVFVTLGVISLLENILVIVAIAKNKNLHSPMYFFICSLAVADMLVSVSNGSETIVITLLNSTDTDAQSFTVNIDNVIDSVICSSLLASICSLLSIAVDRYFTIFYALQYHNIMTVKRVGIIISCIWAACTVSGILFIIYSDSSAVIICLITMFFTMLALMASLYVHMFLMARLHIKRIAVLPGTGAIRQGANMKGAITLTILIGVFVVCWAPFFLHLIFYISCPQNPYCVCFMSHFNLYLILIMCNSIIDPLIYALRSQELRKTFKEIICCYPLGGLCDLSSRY
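System: U2OS cells stably expressing human melanocortin 4 receptor (MC4R). Reagent: Melanotan II challenge after compound preincubation. Doses: 6.5 µM. Times: 30-min compound, 1-h challenge, 1-h detection, room temperature. Measured by: TR-FRET with Eu-cAMP and labeled anti-cAMP, 671 nm. Replicates: singlicate.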
MC4R barr agon – activates human MC4R beta-arrestin recruitment; P32245; U2OS MC4R beta-arrestin complementation, luminescence; percent of melanotan II response, DMSO zero; activation, % at 8.9 µM; 360,000 compounds, 0.98% hits; AID 540308;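 active means activation above a per-plate cutoff, the mean activation of sample wells on that plate plus 3 SD, cut at about 8% in these data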
NOD2 RIPK2 PPI – inhibitors of human NOD2-RIPK2 interaction | O43353 | CHO BLA complementation NOD2-RIPK2, CCF4 ratio | inhibition, % at 4.98 µM | 360,000 compounds, 0.38% hits | AID 624267; in the data active means inhibition above about 21%;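 further: 0% = vehicle only and 100% = reference blocker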
NTR1 ag – NTR1 (human) agonism. NTR1-U2OS beta-arrestin-GFP spot imaging, agonist mode. activation, % at 20 µM. 330,000 compounds, 0.17% hits;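 active means activation at or above 40% of the spot to cytoplasm intensity ratio, with at least 20 cells analyzed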;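 further: 0% = DMSO without peptide and 100% = 100 nM NTR1 peptide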
TLR4 MyD88 comp – inhibitors of human TLR4-MyD88 binding; 200,000 compounds, 0.18% hits; HeLa CL3-4 TLR4/MyD88 BLA complementation, FRET ratio; O00206+Q99836; inhibition, % at 8.4 µM; AID 861; in the data active means inhibition above about 25%;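 further: 0% = vehicle and 100% = reference inhibitor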
TLR9-MyD88 block – blocks human TLR9 binding to MyD88; CHO BLA complementation TLR9-MyD88, CCF4 FRET ratio; inhibition, % at 4.98 µM; 340,000 compounds, 0.21% hits;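 active means inhibition above the mean over all tested compounds plus 3 SD, cut at about 21% in these data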;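 further: 0% = DMSO only wells and 100% = clavulanate BLA inhibitor control wells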
MC4R barr ag – human MC4R beta-arrestin agonism confirmation; shares compounds with MC4R barr agon; U2OS MC4R beta-arrestin recruitment, luminescence; scaled DMSO 0%, Melanotan II 100%; activation, % at 8.9 µM; 2,400 compounds, 31% hits;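 active means mean activation across replicates above the hit cutoff set in the earlier primary screen, cut at about 8% in these data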
MOR-DOR barr ag – activates mu-delta opioid heterodimer, MC4R agonist counter-screen; shares compounds with MC4R barr agon; U2OS PathHunter beta-arrestin, beta-gal luminescence; percent of deltorphin B response, DMSO zero; activation, % at 9.2 µM; 2,400 compounds, 5.8% hits; AID 602194;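 active means mean activation across replicates exceeds the hit threshold derived in the earlier primary screen, cut at about 18% in these data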;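 further: 100% = deltorphin B at 0.9 µM final and 0% = DMSO alone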
Starred values were filed as active, the others as inactive.

CCC[C@@H](CN1CCC[C@H]1CN1C(N)=NC[C@@H]1Cc1ccccc1)N1C[C@@H](Cc2ccccc2)N(CCc2ccc(Cl)c(Cl)c2)C1=N was read as MC4R antag cAMP 17.9, MC4R barr agon 0.6, NOD2 RIPK2 PPI -2.3, NTR1 ag 3.3 and TLR9-MyD88 block 11.5.
`O=C(COc1ccc(-n2cnnn2)cc1)Nc1cc(Cl)cc(Cl)c1` gave MC4R antag cAMP -0.2, MC4R barr agon 16.6*, NOD2 RIPK2 PPI 1.1, NTR1 ag -0.4, TLR9-MyD88 block -3.9, MC4R barr ag 4.9 and MOR-DOR barr ag 7.6.
Screening Cc1ccc(NC(=O)CNCc2cccs2)c(Br)c1 returned MC4R antag cAMP -8.4, MC4R barr agon 3.6, NOD2 RIPK2 PPI -3.5, NTR1 ag 0.7 and TLR9-MyD88 block 2.1.
For Cc1ccc(C(C)C)c(OCCNC(=O)c2ccccc2O)c1 the results were MC4R antag cAMP 3.5, MC4R barr agon 12.7*, NOD2 RIPK2 PPI 1.9, NTR1 ag 2.5, TLR9-MyD88 block -12.8, MC4R barr ag 3.4 and MOR-DOR barr ag 11.3.
For COc1ccc(-c2ccc(SCC(=O)Nc3nccs3)nn2)cc1OC the results were MC4R antag cAMP 3.3, MC4R barr agon 10.6*, NOD2 RIPK2 PPI 8.7, NTR1 ag 1.0, TLR4 MyD88 comp -1.9, TLR9-MyD88 block 2.0, MC4R barr ag 3.2 and MOR-DOR barr ag 2.3.
Cc1ccc(C(=O)NCCNc2nc3cc(C)c(C)cc3cc2C)cc1 was read as MC4R antag cAMP -3.9, MC4R barr agon 15.0*, NOD2 RIPK2 PPI 0.1, NTR1 ag 4.3, TLR4 MyD88 comp 3.4, TLR9-MyD88 block -6.0, MC4R barr ag 19.8* and MOR-DOR barr ag 4.4.
`COc1ccccc1C(=O)COC(=O)c1c(-c2ccccc2)noc1C` gave MC4R antag cAMP -9.3, MC4R barr agon 1.0, NOD2 RIPK2 PPI -15.4, NTR1 ag 5.0 and TLR9-MyD88 block -15.2.
For CCOc1cc2sc(N3CCC(C(=O)NCCCN4CCCC4=O)CC3)nc2cc1Br the results were MC4R antag cAMP 3.5, MC4R barr agon -2.2, NOD2 RIPK2 PPI -4.4, NTR1 ag -1.6 and TLR9-MyD88 block 6.1.
For Cc1ccc(OCc2n[nH]c(=S)n2C2CCCCC2)cc1 the results were MC4R antag cAMP 16.0, MC4R barr agon 4.9, NOD2 RIPK2 PPI 0.5, NTR1 ag 2.7, TLR4 MyD88 comp 13.7 and TLR9-MyD88 block -13.9.
Screening O=C1NC[C@@H](c2ccccc2)OC(=O)[C@H](Cc2ccc(F)cc2)C/C=C\C[C@H]1CC(=O)N(CCO)Cc1ccccc1 returned MC4R antag cAMP 15.3, MC4R barr agon -1.8, NOD2 RIPK2 PPI 5.2, NTR1 ag 2.1 and TLR9-MyD88 block -7.2.
O=c1c(-c2ccccc2)nc2ccccc2n1C(CCc1ccccc1)c1nc2ccccc2[nH]1 (stereo not drawn) was read as NOD2 RIPK2 PPI -17.3.
`COc1ccc(-c2cc(NC(C)=O)c3ncc(-c4cccc(C(F)(F)F)c4)n3c2)c(OC)c1` gave MC4R antag cAMP 1.3, MC4R barr agon 25.9*, NOD2 RIPK2 PPI -8.0, MC4R barr ag 25.5* and MOR-DOR barr ag 3.3.
For CCOC(=O)c1[nH]c(COC(=O)CCOc2ccccc2OC)c(C(=O)OCC)c1C the results were MC4R antag cAMP 4.7, MC4R barr agon 16.4*, NOD2 RIPK2 PPI -0.5, NTR1 ag 0.5, TLR4 MyD88 comp -7.9, TLR9-MyD88 block 3.7, MC4R barr ag 2.0 and MOR-DOR barr ag 6.5.
For Cc1cc(OCC(=O)C(C)(C)C)c2c(C)c(C)c(=O)oc2c1 the results were MC4R antag cAMP -5.3, MC4R barr agon 14.8*, NOD2 RIPK2 PPI -3.8, NTR1 ag 2.8, TLR4 MyD88 comp -4.9, TLR9-MyD88 block 3.2, MC4R barr ag 1.2 and MOR-DOR barr ag 6.0.
Screening CNc1nc(N/N=C/c2cc3c(cc2[N+](=O)[O-])OCO3)nc(Nc2ccccc2)n1 returned MC4R antag cAMP 16.5, MC4R barr agon 24.5*, NOD2 RIPK2 PPI -7.3, NTR1 ag 2.9, TLR4 MyD88 comp -6.4, TLR9-MyD88 block 5.0, MC4R barr ag 7.5 and MOR-DOR barr ag 9.9.
For O=C(Nc1cccc(NC(=S)NC(=O)c2cccs2)c1)c1ccccc1 the results were MC4R antag cAMP 6.0, MC4R barr agon 11.8*, NOD2 RIPK2 PPI -4.2, NTR1 ag -1.1, TLR4 MyD88 comp -6.2, TLR9-MyD88 block -0.6, MC4R barr ag 18.6* and MOR-DOR barr ag 5.5.
Screening CCOC(=O)C1(S(=O)(=O)c2ccc(Cl)cc2)CCN(Cc2ccc(C)cc2)CC1 returned MC4R antag cAMP -2.6, MC4R barr agon 1.5, NOD2 RIPK2 PPI -2.7, NTR1 ag 7.6, TLR4 MyD88 comp 1.0 and TLR9-MyD88 block -0.9.
`COc1ccc(NC(=O)CSc2ccc(-c3cccs3)nn2)c(OC)c1` gave MC4R antag cAMP -2.1, MC4R barr agon 14.4*, NOD2 RIPK2 PPI -3.2, NTR1 ag 1.2, TLR4 MyD88 comp 9.6, TLR9-MyD88 block -2.8, MC4R barr ag -0.1 and MOR-DOR barr ag 2.2.
O=C(c1ccc(COc2ccc3ccccc3c2)o1)N1N=C(C(F)F)CC1(O)C(F)F (stereo not drawn) was read as MC4R antag cAMP -4.1, MC4R barr agon 30.0*, NOD2 RIPK2 PPI -0.9, NTR1 ag 26.0, TLR4 MyD88 comp -0.8, TLR9-MyD88 block 3.7, MC4R barr ag 15.6* and MOR-DOR barr ag 5.9.
Screening CCn1c2ccccc2c2cc(NC(=O)CSc3nnc(-c4ccc(OC)cc4)n3N)ccc21 returned MC4R antag cAMP -1.3, MC4R barr agon 20.6*, NOD2 RIPK2 PPI -1.9, NTR1 ag 10.9, TLR4 MyD88 comp 2.5, TLR9-MyD88 block -1.5, MC4R barr ag 11.5* and MOR-DOR barr ag 19.6*.
For COc1ccc(OC)c(CN2C(=O)CN(S(C)(=O)=O)CC2(C)C(=O)NCc2ccccc2)c1 (stereo not drawn) the results were NOD2 RIPK2 PPI -18.5.
For CC(=O)NCCNc1nc2cc(-c3ccccc3CO)sc2c(=O)n1C the results were MC4R antag cAMP 10.0, MC4R barr agon 0.8 and NOD2 RIPK2 PPI -9.7.
Cc1ccccc1OCC(=O)Nc1ccc2c(c1)C(=O)c1ccccc1C2=O was read as MC4R antag cAMP 1.6, MC4R barr agon 22.1*, NOD2 RIPK2 PPI -9.6, NTR1 ag 7.3, TLR4 MyD88 comp -1.4, TLR9-MyD88 block 6.1, MC4R barr ag 8.9* and MOR-DOR barr ag 4.5.
